Experimental data published in ChEMBL document CHEMBL4177755, “Combating Drug-Resistant Fungi with Novel Imperfectly Amphipathic Palindromic Peptides” (J Med Chem, 2018).

How the values were obtained:
[1] = test system: Pichia kudriavzevii; assay: Fungicidal activity against Candida krusei cgmcc 2.1857 after 96 hrs; assay type: functional; conditions: cgmcc 2.1857, 96 h, read-out: MFC99.9
In short: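 Wells from the 48 h, 28 °C RPMI 1640/MOPS microdilution plates were plated on YM agar and incubated a further 48 h at 28 °C. MFC is the lowest concentration killing at least 99.9% of cells. Run in triplicate with three biological replicates.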

[2] = Cytotoxicity against mouse RAW264.7 cells assessed as cell viability at 2 to 64 uM after 24 hrs by MTT assay relative to control; assay type: cell-based; conditions: read-out: Activity
In short: (§1)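 MTT viability assay. RAW264.7 or HEK293T cells at (1.0−2.0) × 10^5 per well were exposed to a peptide concentration series for 24 h at 37 °C in 5% CO2. MTT was then added at 0.5 mg/mL final for 4 h; formazan was dissolved in DMSO and read at 570 nm. Results average three independent trials.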

[3] = test system: Staphylococcus aureus; assay: Antibacterial activity against methicillin-resistant Staphylococcus aureus ATCC 4330 after 24 hrs; assay type: functional; conditions: ATCC 4330, 24 h
In short: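 Modified NCCLS broth microdilution. Mid-log bacteria at (0.5−1) × 10^5 CFU/mL in MHB were mixed 1:1 with peptide serially diluted in 0.2% BSA and incubated 24 h at 37 °C. Absorbance was read at 492 nm; MIC is the lowest concentration inhibiting 95% of growth. At least 3 repeats.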

[4] = test system: Escherichia coli; assay: Antibacterial activity against Escherichia coli ATCC 25922 after 18 hrs in presence of ZnCl2 by broth dilution method; assay type: functional; conditions: ATCC 25922, 18 h
[5] = test system: Staphylococcus aureus; assay: Bactericidal activity against Staphylococcus aureus ATCC 25923; assay type: functional; conditions: read-out: MBC99.9
In short: (§2)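 Wells from the 24 h, 37 °C MHB microdilution plates (bacteria at a final (0.5−1) × 10^5 CFU/mL; peptide diluted in 0.2% BSA) were plated on agar and incubated overnight. MBC is the lowest concentration killing >99.9% of cells. Each test was reproduced at least 3 times.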

[6] = test system: Escherichia coli; assay: Antibacterial activity against Escherichia coli ATCC 25922 after 18 hrs in presence of MgCl2 by broth dilution method; assay type: functional; conditions: ATCC 25922, 18 h
[7] = test system: Erythrocyte; assay: Hemolytic activity in human RBC after 1 hr; assay type: ADME, cell-based
In short: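 Fresh human erythrocytes, diluted 10-fold in PBS pH 7.4, were mixed with equal volumes of peptide and held 1 h at 37 °C. After centrifugation at 1000g, supernatant hemoglobin was read at 576 nm. PBS set 0% and 0.1% Triton X-100 set 100% lysis. MHC is the concentration causing 10% hemolysis. At least three experiments were run, each in technical triplicate.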

[8] = test system: Candida albicans; assay: Fungicidal activity against Candida albicans 14936 after 96 hrs; assay type: functional; conditions: Candida albicans, 14936, 96 h; read-out: MFC99.9
In short: (§3)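 After the 48 h, 28 °C broth microdilution in MOPS-buffered RPMI 1640 (inoculum (0.5−1) × 10^3 CFU/mL), 50 μL from each well was plated on YM agar for a further 48 h at 28 °C. MFC is the lowest concentration killing at least 99.9% of cells. Triplicate, three biological replicates.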

[9] = test system: Staphylococcus aureus; assay: Bactericidal activity against methicillin-resistant Staphylococcus aureus ATCC 4330; assay type: functional; conditions: read-out: MBC99.9
In short: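 Bacteria at (0.5−1) × 10^5 CFU/mL in MHB were exposed to serially diluted peptide (0.2% BSA) for 24 h at 37 °C, then 50 μL aliquots were plated on agar overnight. MBC is the lowest concentration killing >99.9% of cells. At least 3 repeats.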

[10] = Antibacterial activity against Salmonella pullorum ATCC 7913 after 24 hrs; assay type: functional, Salmonella enterica subsp. enterica serovar Pullorum; conditions: Salmonella enterica, ATCC 7913, 24 h
In short: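 Broth microdilution. Mid-log bacteria in MHB at a final (0.5−1) × 10^5 CFU/mL were mixed with equal volumes of peptide serially diluted in 0.2% BSA. Plates were incubated 24 h at 37 °C and read at A492. MIC is the lowest concentration inhibiting 95% of growth. Each test was repeated at least 3 times.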

[11] = test system: Candida albicans; assay: Antifungal activity against Candida albicans cgmcc 2.2086 in presence of CaCl2 by broth dilution method; assay type: functional
[12] = test system: Candida albicans; assay: Antifungal activity against Candida albicans isolated from alveolar fluid after 48 hrs by broth microdilution method; assay type: functional
In short: (§4)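 Modified CLSI M27-A2 broth microdilution. Yeast at (0.5−1) × 10^3 CFU/mL in MOPS-buffered RPMI 1640 was mixed 1:1 with peptide serially diluted in 0.2% BSA and incubated 48 h at 28 °C. Absorbance was read at 492 nm; MIC is the lowest concentration inhibiting 95% of growth. Triplicate, three biological replicates.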

[13] = test system: Candida albicans; assay: Antifungal activity against Candida albicans SP3931 after 48 hrs by broth microdilution method; assay type: functional; conditions: SP3931, 48 h; in short: as §4
[14] = test system: Escherichia coli; assay: Antibacterial activity against Escherichia coli ATCC 25922 after 18 hrs in presence of NaCl by broth dilution method; assay type: functional; conditions: ATCC 25922, 18 h
[15] = test system: Escherichia coli; assay: Antibacterial activity against Escherichia coli ATCC 25922 after 18 hrs in presence of CaCl2 by broth dilution method; assay type: functional; conditions: ATCC 25922, 18 h
[16] = test system: Candida albicans; assay: Fungicidal activity against Candida albicans SP3903 after 96 hrs; assay type: functional; conditions: SP3903, 96 h, read-out: MFC99.9; in short: as §3
[17] = test system: Candida parapsilosis; assay: Antifungal activity against Candida parapsilosis cgmcc 2.3989 after 48 hrs by broth microdilution method; assay type: functional; conditions: Lodderomyces parapsilosis, cgmcc 2.3989, 48 h
In short: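 Modified CLSI M27-A2 broth microdilution. Yeast were suspended in MOPS-buffered RPMI 1640 at a final (0.5−1) × 10^3 CFU/mL and mixed 1:1 with peptide serially diluted in 0.2% BSA. Plates were incubated 48 h at 28 °C and read at A492. MIC is the lowest concentration giving 95% inhibition. Run in triplicate with three biological replicates.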

[18] = test system: Candida albicans; assay: Fungicidal activity against fluconazole-resistant Candida albicans 56214 after 96 hrs; assay type: functional; conditions: Candida albicans, 56214, 96 h; read-out: MFC99.9; in short: as §3
[19] = Cytotoxicity against HEK293T cells assessed as cell viability at 2 to 64 uM after 24 hrs by MTT assay relative to control; assay type: cell-based, HEK-293T; conditions: human, read-out: Activity; in short: as §1
[20] = test system: Salmonella typhimurium; assay: Bactericidal activity against Salmonella typhimurium ATCC 14028; assay type: functional, Salmonella enterica subsp. enterica serovar Typhimurium; conditions: Salmonella enterica, read-out: MBC99.9; in short: as §2
[21] = test system: Candida albicans; assay: Fungicidal activity against Candida albicans SP3931 after 96 hrs; assay type: functional; conditions: SP3931, 96 h, read-out: MFC99.9; in short: as §3
[22] = test system: Candida albicans; assay: Antifungal activity against Candida albicans cgmcc 2.2086 in presence of KCl by broth dilution method; assay type: functional
[23] = test system: Candida albicans; assay: Fungicidal activity against fluconazole-resistant Candida albicans 56452 after 96 hrs; assay type: functional; conditions: Candida albicans, 56452, 96 h; read-out: MFC99.9; in short: as §3
[24] = test system: Escherichia coli; assay: Antibacterial activity against Escherichia coli ATCC 25922 after 18 hrs in presence of NH4Cl by broth dilution method; assay type: functional; conditions: ATCC 25922, 18 h
[25] = test system: Candida albicans; assay: Antifungal activity against Candida albicans cgmcc 2.2086 in presence of NH4Cl by broth dilution method; assay type: functional
[26] = test system: Candida albicans; assay: Fungicidal activity against Candida albicans SP3902 after 96 hrs; assay type: functional; conditions: SP3902, 96 h, read-out: MFC99.9; in short: as §3
[27] = test system: Candida albicans; assay: Antifungal activity against fluconazole-resistant Candida albicans 17546 after 48 hrs by broth microdilution method; assay type: functional; conditions: Candida albicans, 17546, 48 h; in short: as §4

Substance	MFC [1] [µM]	viability at 24 h, up to 64 µM [2] [%]	MIC95 [3] [µM]	MIC [4] [µM]	MBC [5] [µM]	MIC [6] [µM]	HC10 [7] [µM]	MFC [8] [µM]	MBC [9] [µM]	MIC95 [10] [µM]	MIC [11] [µM]	MIC95 [12] [µM]	MIC95 [13] [µM]	MIC [14] [µM]	MIC [15] [µM]	MFC [16] [µM]	MIC95 [17] [µM]	MFC [18] [µM]	viability at 24 h, up to 64 µM [19] [%]	MBC [20] [µM]	other results
H-RWRWWWRWR-NH2	8	70 to 80	2	2	8	2	> 128	8	2	2	32	8	8	4	4	8	16	8	70 to 80	4	MFC [21]: 16 µM; MIC [22]: 16 µM; MFC [23]: 4 µM; MIC [24]: 4 µM; MIC [25]: 8 µM; MFC [26]: 16 µM; MIC95 [27]: 1 µM
H-RFRFFFRFR-NH2	4	70 to 80	4	4	8	2	> 128	8	4	2	64	8	8	4	4	4	16	16	70 to 80	8	MFC [21]: 16 µM; MIC [22]: 32 µM; MFC [23]: 4 µM; MIC [24]: 4 µM; MIC [25]: 8 µM; MFC [26]: 4 µM; MIC95 [27]: 4 µM
H-RIRIIIRIR-NH2	4	70 to 80	4	8	8	8	> 128	2	4	4	32	4	4	8	16	8	8	4	70 to 80	8	MFC [21]: 8 µM; MIC [22]: 4 µM; MFC [23]: 4 µM; MIC [24]: 4 µM; MIC [25]: 4 µM; MFC [26]: 2 µM; MIC95 [27]: 2 µM
H-RRFRFFFRFRR-NH2	2	70 to 80	4	2	16	2	> 128	4	8	2	16	4	4	4	4	2	16	8	70 to 80	8	MFC [21]: 8 µM; MIC [22]: 16 µM; MFC [23]: 4 µM; MIC [24]: 4 µM; MIC [25]: 4 µM; MFC [26]: 4 µM; MIC95 [27]: 2 µM
H-RFFRRFRRFFR-NH2	4	70 to 80	4	8	8	2	> 128	16	8	4	64	8	8	8	8	4	> 64	16	70 to 80	8	MFC [21]: 16 µM; MIC [22]: 16 µM; MFC [23]: 8 µM; MIC [24]: 4 µM; MIC [25]: 4 µM; MFC [26]: 8 µM; MIC95 [27]: 4 µM
